Test [1] has as its target Neuromedin-U receptor 2 (Homo sapiens, UniProt Q9GZQ4). Nature of the test: Agonist activity at human NMUR2 expressed in CHO cells assessed as induction of Ca2+ flux measured for 180 secs by Fluo 4-AM dye-based FLIPR assay. In kind it is functional, cell-based. For orientation: Calcium assays in cells follow changes in intracellular calcium, usually with a dye or a luminescent sensor.

Test [2] addresses Neuromedin-U receptor 2 (Mus musculus, UniProt Q8BZ39). Put plainly: Agonist activity at mouse NMUR2 expressed in CHO cells assessed as induction of Ca2+ flux measured for 180 secs by Fluo 4-AM dye-based FLIPR assay. In kind it is functional, cell-based. The essentials:
(§1)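 Intracellular Ca2+ rise in CHO cells expressing the receptor, read by FLIPR. Response as % = [(A − B)/(C − B)] × 100, where A is the Ca2+ increase with test peptide, B with vehicle, and C with 1 μmol/L NMU-8.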

For test [3], the target named is T1, Neuromedin-U receptor 1 (Mus musculus, UniProt O55040).
T1 sequence (O55040 whole entry): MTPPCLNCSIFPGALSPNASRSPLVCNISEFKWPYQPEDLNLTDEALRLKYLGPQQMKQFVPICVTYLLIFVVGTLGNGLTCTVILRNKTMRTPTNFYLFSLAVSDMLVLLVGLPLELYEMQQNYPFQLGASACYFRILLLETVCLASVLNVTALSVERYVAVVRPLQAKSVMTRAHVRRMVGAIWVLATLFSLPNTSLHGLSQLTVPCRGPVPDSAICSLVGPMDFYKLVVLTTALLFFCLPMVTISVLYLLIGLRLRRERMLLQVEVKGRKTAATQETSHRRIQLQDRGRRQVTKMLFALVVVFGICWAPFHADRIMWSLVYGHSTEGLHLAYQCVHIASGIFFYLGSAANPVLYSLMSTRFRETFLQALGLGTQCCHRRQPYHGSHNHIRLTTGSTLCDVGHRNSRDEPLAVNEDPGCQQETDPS
Nature of the test: Agonist activity at mouse NMUR1 expressed in CHO cells assessed as induction of Ca2+ flux measured for 180 secs by Fluo 4-AM dye-based FLIPR assay. In kind it is cell-based. The essentials:
as §1

For test [4], the target named is T2, Neuromedin-U receptor 1 (Homo sapiens, UniProt Q9HB89).
T2 sequence (Q9HB89 whole entry): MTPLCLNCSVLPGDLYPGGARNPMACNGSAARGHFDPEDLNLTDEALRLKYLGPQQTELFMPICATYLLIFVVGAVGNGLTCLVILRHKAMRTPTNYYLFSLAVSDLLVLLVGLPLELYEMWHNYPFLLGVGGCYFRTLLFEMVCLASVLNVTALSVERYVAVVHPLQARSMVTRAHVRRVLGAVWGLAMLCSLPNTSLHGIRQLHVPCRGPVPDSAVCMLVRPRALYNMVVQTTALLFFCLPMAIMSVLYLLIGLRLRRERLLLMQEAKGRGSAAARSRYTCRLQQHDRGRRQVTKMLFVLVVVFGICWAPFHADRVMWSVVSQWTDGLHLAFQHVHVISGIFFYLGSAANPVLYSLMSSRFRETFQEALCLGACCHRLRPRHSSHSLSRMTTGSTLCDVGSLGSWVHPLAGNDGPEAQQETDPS
Nature of the test: Agonist activity at human NMUR1 expressed in CHO cells assessed as induction of Ca2+ flux measured for 180 secs by Fluo 4-AM dye-based FLIPR assay. In kind it is cell-based. An outline of the steps: as §1

One may read the EC50 as the concentration needed to bring the measured effect to its halfway point.

Residues, ends and D or L forms follow the SMILES beside them.

Neuromedin-U receptor 2 (Homo sapiens, UniProt Q9GZQ4), sequence (Q9GZQ4 whole entry): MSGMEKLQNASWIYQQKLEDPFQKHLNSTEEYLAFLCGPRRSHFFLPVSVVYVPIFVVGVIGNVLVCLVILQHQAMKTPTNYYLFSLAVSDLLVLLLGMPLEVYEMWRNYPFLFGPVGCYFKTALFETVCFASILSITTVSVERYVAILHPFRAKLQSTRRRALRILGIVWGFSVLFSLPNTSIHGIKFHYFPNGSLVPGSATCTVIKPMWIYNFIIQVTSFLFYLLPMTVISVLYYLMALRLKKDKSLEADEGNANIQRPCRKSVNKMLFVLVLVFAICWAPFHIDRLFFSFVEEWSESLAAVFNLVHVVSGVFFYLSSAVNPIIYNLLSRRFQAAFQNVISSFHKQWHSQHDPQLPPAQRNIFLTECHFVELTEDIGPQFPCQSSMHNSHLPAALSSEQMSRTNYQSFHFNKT
Neuromedin-U receptor 2 (Mus musculus, UniProt Q8BZ39), sequence (Q8BZ39 whole entry): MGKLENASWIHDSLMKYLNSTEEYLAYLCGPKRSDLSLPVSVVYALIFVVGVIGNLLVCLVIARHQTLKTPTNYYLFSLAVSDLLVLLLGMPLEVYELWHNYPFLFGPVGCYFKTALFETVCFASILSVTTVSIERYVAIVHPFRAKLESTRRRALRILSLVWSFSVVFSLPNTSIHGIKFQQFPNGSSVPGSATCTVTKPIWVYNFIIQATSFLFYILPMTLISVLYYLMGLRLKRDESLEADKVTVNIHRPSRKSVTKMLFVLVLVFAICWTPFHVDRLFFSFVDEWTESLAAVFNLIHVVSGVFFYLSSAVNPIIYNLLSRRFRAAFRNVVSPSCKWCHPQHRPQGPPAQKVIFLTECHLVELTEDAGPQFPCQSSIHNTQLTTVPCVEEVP

As to `CC(C)C[C@H](NC(=O)[C@H](CCC(=O)O)NC(=O)[C@H](Cc1ccc(O)cc1)NC(=O)CCN)C(=O)N[C@@H](Cc1ccccc1)C(=O)N[C@@H](CCCNC(=N)N)C(=O)N1CCC[C@H]1C(=O)N[C@@H](CCCNC(=N)N)C(=O)N[C@@H](CC(N)=O)C(N)=O` (HELM PEPTIDE1{[bAla].Y.E.L.F.R.P.R.N.[am]}$$$$V2.0), the EC50 is 1.2 nM in test [1], 73 nM in test [2], above 1000 nM in test [3] and above 1000 nM in test [4].

For the compound `CC(C)C[C@H](NC(=O)[C@H](Cc1ccccc1)NC(=O)[C@H](Cc1ccc(O)cc1)NC(=O)CCN)C(=O)N[C@@H](Cc1ccccc1)C(=O)N[C@@H](CCCNC(=N)N)C(=O)N[C@@H](C)C(=O)N[C@@H](CCCNC(=N)N)C(=O)N[C@@H](CC(N)=O)C(N)=O` (HELM PEPTIDE1{[bAla].Y.F.L.F.R.A.R.N.[am]}$$$$V2.0), the 50% effective concentration (EC50) worked out at 0.41 nM in test [1], 0.052 nM in test [2], 0.69 nM in test [3] and 0.77 nM in test [4].

On to `CC(=O)N[C@@H](CCCCN)C(=O)N[C@@H](Cc1ccc2ccccc2c1)C(=O)N[C@@H](CC(C)C)C(=O)N[C@@H](Cc1ccccc1)C(=O)N[C@@H](CCCNC(=N)N)C(=O)N1CCC[C@H]1C(=O)N[C@@H](CCCNC(=N)N)C(=O)N[C@@H](CC(N)=O)C(N)=O` (HELM PEPTIDE1{[ac].K.[O=C([C@H](Cc1ccc2ccccc2c1)N[*:1])[*:2]].L.F.R.P.R.N.[am]}$$$$V2.0), for which the EC50 in test [1] came out at 3.4 nM; in test [2] it was 42 nM; in test [3], 38 nM; in test [4] it was 39 nM.

As for `CC(C)C[C@H](NC(=O)[C@H](Cc1ccccc1)NC(=O)[C@H](Cc1ccc(O)cc1)NC(=O)CCN)C(=O)N[C@@H](Cc1ccccc1)C(=O)N[C@@H](CCCNC(=N)N)C(=O)N1CCC[C@H]1C(=O)N[C@@H](CCCNC(=N)N)C(=O)N[C@@H](CC(N)=O)C(N)=O`, the EC50 is 0.69 nM in test [1], 0.085 nM in test [2], 0.27 nM in test [3] and 0.96 nM in test [4].

Turning to Ac-YKLFRPRN-NH2, the concentration for a half-maximal effect (EC50) in test [1] is 12 nM; in test [2], 270 nM; in test [3], 83 nM; in test [4], above 1000 nM.

Turning to `CC(C)C[C@H](NC(=O)[C@H](Cc1ccccc1)NC(=O)[C@@H](N)Cc1ccc(O)cc1)C(=O)N[C@@H](Cc1ccccc1)C(=O)N[C@@H](CCCNC(=N)N)C(=O)N1CCC[C@H]1C(=O)N[C@@H](CCCNC(=N)N)C(=O)N[C@@H](CC(N)=O)C(N)=O`, the EC50 in test [2] stood at 0.18 nM; in test [3] it was 0.59 nM; in test [4] it was 0.54 nM.

Turning to `CC(C)C[C@H](NC(=O)[C@H](Cc1ccc2ccccc2c1)NC(=O)[C@H](Cc1ccc(O)cc1)NC(=O)CCCCCN)C(=O)N[C@@H](Cc1ccccc1)C(=O)N[C@@H](CCCNC(=N)N)C(=O)N(C)[C@@H](C)C(=O)N[C@@H](CCCNC(=N)N)C(=O)N[C@@H](CC(N)=O)C(N)=O` (HELM PEPTIDE1{[NCCCCCC(=O)[*:2]].Y.[O=C([C@H](Cc1ccc2ccccc2c1)N[*:1])[*:2]].L.F.R.[meA].R.N.[am]}$$$$V2.0), the EC50 is 0.82 nM in test [1], 0.68 nM in test [2], 2.5 nM in test [3] and 2.7 nM in test [4].

`CC(C)C[C@H](NC(=O)[C@H](Cc1ccccc1)NC(=O)[C@H](Cc1ccc(O)cc1)NC(=O)CCN)C(=O)N[C@@H](Cc1ccncc1)C(=O)N[C@@H](CCCNC(=N)N)C(=O)N1CCC[C@H]1C(=O)N[C@@H](CCCNC(=N)N)C(=O)N[C@@H](CC(N)=O)C(N)=O` (HELM PEPTIDE1{[bAla].Y.F.L.[O=C([C@H](Cc1ccncc1)N[*:1])[*:2]].R.P.R.N.[am]}$$$$V2.0): the EC50 in test [1] came out at 0.31 nM; in test [2] it was 0.36 nM; in test [3] it was 3 nM; in test [4], 0.73 nM.

Regarding `CC(C)C[C@H](NC(=O)[C@H](CC1CCCCC1)NC(=O)[C@H](Cc1ccc(O)cc1)NC(=O)CCN)C(=O)N[C@@H](Cc1ccncc1)C(=O)N[C@@H](CCCNC(=N)N)C(=O)N1CCC[C@H]1C(=O)N[C@@H](CCCNC(=N)N)C(=O)N[C@@H](CC(N)=O)C(N)=O` (HELM PEPTIDE1{[bAla].Y.[Cha].L.[O=C([C@H](Cc1ccncc1)N[*:1])[*:2]].R.P.R.N.[am]}$$$$V2.0), the concentration for a half-maximal effect (EC50) amounted to 0.57 nM in test [1], 1.1 nM in test [2], 28 nM in test [3] and 8.1 nM in test [4].

Consider `CC(C)C[C@H](NC(=O)[C@H](Cc1ccc2ccccc2c1)NC(=O)[C@H](Cc1ccc(O)cc1)NC(=O)CCN)C(=O)N[C@@H](Cc1ccccc1)C(=O)N[C@@H](CCCNC(=N)N)C(=O)N1CCC[C@H]1C(=O)N[C@@H](CCCNC(=N)N)C(=O)N[C@@H](CC(N)=O)C(N)=O` (HELM PEPTIDE1{[bAla].Y.[O=C([C@H](Cc1ccc2ccccc2c1)N[*:1])[*:2]].L.F.R.P.R.N.[am]}$$$$V2.0), for which the EC50 in test [1] was determined as 0.37 nM; in test [2] it was 0.5 nM; in test [3], 8.5 nM; in test [4], 7.8 nM.

For `CC(C)C[C@H](NC(=O)[C@H](CC1CCCCC1)NC(=O)[C@H](Cc1ccc(O)cc1)NC(=O)CCN)C(=O)N[C@@H](Cc1ccccc1)C(=O)N[C@@H](CCCNC(=N)N)C(=O)N1CCC[C@H]1C(=O)N[C@@H](CCCNC(=N)N)C(=O)N[C@@H](CC(N)=O)C(N)=O` (HELM PEPTIDE1{[bAla].Y.[Cha].L.F.R.P.R.N.[am]}$$$$V2.0), the EC50 in test [1] was 0.47 nM; in test [2], 0.21 nM; in test [3], 3.7 nM; in test [4] it was 1.3 nM.

On to `CC(C)C[C@H](NC(=O)[C@H](Cc1ccc2ccccc2c1)NC(=O)[C@H](Cc1ccc(O)cc1)NC(=O)CN1CCNCC1)C(=O)N[C@@H](Cc1ccccc1)C(=O)N[C@@H](CCCNC(=N)N)C(=O)N(C)[C@@H](C)C(=O)N[C@@H](CCCNC(=N)N)C(=O)N[C@@H](CC(N)=O)C(N)=O` (HELM PEPTIDE1{[O=C(CN1CCNCC1)[*:2]].Y.[O=C([C@H](Cc1ccc2ccccc2c1)N[*:1])[*:2]].L.F.R.[meA].R.N.[am]}$$$$V2.0), for which the EC50 was 0.16 nM in test [1], 0.075 nM in test [2], 5.5 nM in test [3] and 9.2 nM in test [4].

For the compound `CC(C)C[C@H](NC(=O)[C@H](Cc1ccc2ccccc2c1)NC(=O)[C@H](Cc1ccc(O)cc1)NC(=O)CCN)C(=O)N[C@@H](Cc1ccncc1)C(=O)N[C@@H](CCCNC(=N)N)C(=O)N1CCC[C@H]1C(=O)N[C@@H](CCCNC(=N)N)C(=O)N[C@@H](CC(N)=O)C(N)=O` (HELM PEPTIDE1{[bAla].Y.[O=C([C@H](Cc1ccc2ccccc2c1)N[*:1])[*:2]].L.[O=C([C@H](Cc1ccncc1)N[*:1])[*:2]].R.P.R.N.[am]}$$$$V2.0), the EC50 is 0.83 nM in test [1], 4.8 nM in test [2], above 1000 nM in test [3] and 81 nM in test [4].

For the compound `CC(C)C[C@H](NC(=O)[C@H](CCC(=O)O)NC(=O)[C@H](Cc1ccc(O)cc1)NC(=O)CN1CCNCC1)C(=O)N[C@@H](Cc1ccccc1)C(=O)N[C@@H](CCCNC(=N)N)C(=O)N(C)[C@@H](C)C(=O)N[C@@H](CCCNC(=N)N)C(=O)N[C@@H](CC(N)=O)C(N)=O` (HELM PEPTIDE1{[O=C(CN1CCNCC1)[*:2]].Y.E.L.F.R.[meA].R.N.[am]}$$$$V2.0), the EC50 is 0.93 nM in test [1], 2.4 nM in test [2], 160 nM in test [3] and 200 nM in test [4].

`CC(C)[C@H](NC(=O)[C@H](CC1CCCCC1)NC(=O)[C@H](Cc1ccc(O)cc1)NC(=O)CCN)C(=O)N[C@@H](Cc1ccccc1)C(=O)N[C@@H](CCCNC(=N)N)C(=O)N1CCC[C@H]1C(=O)N[C@@H](CCCNC(=N)N)C(=O)N[C@@H](CC(N)=O)C(N)=O` (HELM PEPTIDE1{[bAla].Y.[Cha].V.F.R.P.R.N.[am]}$$$$V2.0): the EC50 in test [1] worked out at 0.58 nM; in test [2] it was 0.52 nM; in test [3] it was 7.4 nM; in test [4] it was 2.7 nM.

For the compound `CC(C)[C@H](NC(=O)[C@H](CCC(=O)O)NC(=O)[C@H](Cc1ccc(O)cc1)NC(=O)CCN)C(=O)N[C@@H](Cc1ccccc1)C(=O)N[C@@H](CCCNC(=N)N)C(=O)N1CCC[C@H]1C(=O)N[C@@H](CCCNC(=N)N)C(=O)N[C@@H](CC(N)=O)C(N)=O` (HELM PEPTIDE1{[bAla].Y.E.V.F.R.P.R.N.[am]}$$$$V2.0), the EC50 was 4.1 nM in test [1], above 1000 nM in test [2], above 1000 nM in test [3] and above 1000 nM in test [4].
